Results from ChEMBL document CHEMBL1140872, “Discovery of a potent and selective inhibitor for human carbonyl reductase 1 from propionate scanning applied to the macrolide zearalenone” (Bioorg Med Chem, 2009).

What was measured:
[1] = target: Serine/threonine-protein kinase pim-2 (Homo sapiens) (UniProt Q9P1W9); experiment: Binding affinity to human recombinant PIM2 expressed in Escherichia coli assessed as thermal shift by differential scanning fluorimetry
Method in brief: (§1)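 Thermal-shift (DSF) binding assay with purified recombinant catalytic domains or proteins carrying an N- or C-terminal His6 tag or GST fusion. Purity was >95% by SDS/PAGE and identity was confirmed by MS. Protein was at 2 µM final in 10 mM HEPES pH 7.5 and 150 mM NaCl. Tm shift is reported, with 2 °C as the threshold for binding.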

[2] = target: T1, Cyclin-G-associated kinase (Homo sapiens) (UniProt O14976); experiment: Binding affinity to human recombinant GAK expressed in Escherichia coli assessed as thermal shift by differential scanning fluorimetry; method in brief: as §1
T1 sequence (whole entry): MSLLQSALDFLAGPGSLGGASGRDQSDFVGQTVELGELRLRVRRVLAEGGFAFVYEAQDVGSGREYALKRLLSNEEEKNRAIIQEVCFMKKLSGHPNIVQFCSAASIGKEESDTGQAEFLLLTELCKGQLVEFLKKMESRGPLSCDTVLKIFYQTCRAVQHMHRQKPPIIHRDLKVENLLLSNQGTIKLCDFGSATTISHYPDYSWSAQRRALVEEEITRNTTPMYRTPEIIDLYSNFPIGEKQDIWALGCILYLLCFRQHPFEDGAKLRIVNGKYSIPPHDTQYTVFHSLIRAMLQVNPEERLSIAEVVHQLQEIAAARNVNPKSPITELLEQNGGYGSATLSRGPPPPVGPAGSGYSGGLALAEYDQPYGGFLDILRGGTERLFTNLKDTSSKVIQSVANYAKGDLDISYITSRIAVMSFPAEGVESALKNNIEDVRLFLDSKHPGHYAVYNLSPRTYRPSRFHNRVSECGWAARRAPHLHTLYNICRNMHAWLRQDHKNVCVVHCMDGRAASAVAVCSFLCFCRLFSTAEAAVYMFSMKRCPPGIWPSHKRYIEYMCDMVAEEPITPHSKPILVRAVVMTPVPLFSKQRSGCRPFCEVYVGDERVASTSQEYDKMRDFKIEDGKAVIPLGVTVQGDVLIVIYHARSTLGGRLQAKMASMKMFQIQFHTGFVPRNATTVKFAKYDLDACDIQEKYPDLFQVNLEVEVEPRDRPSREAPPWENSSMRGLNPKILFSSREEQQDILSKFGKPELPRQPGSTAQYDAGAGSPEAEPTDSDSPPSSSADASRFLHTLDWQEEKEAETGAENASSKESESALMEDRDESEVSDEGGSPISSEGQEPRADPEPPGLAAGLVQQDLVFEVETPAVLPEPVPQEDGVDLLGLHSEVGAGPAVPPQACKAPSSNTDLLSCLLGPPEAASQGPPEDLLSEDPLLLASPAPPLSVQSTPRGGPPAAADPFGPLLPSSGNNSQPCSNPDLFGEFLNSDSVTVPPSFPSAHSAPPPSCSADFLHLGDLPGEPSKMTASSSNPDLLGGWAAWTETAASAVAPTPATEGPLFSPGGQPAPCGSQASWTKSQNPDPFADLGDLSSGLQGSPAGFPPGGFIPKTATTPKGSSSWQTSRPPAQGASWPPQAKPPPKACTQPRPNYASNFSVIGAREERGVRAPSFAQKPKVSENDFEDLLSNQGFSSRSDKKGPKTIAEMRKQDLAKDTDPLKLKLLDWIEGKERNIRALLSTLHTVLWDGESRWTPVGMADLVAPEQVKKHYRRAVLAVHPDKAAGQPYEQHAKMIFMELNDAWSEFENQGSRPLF

[3] = target: Mitogen-activated protein kinase 11 (Homo sapiens) (UniProt Q15759); experiment: Binding affinity to human recombinant MAPK11 expressed in Escherichia coli assessed as thermal shift by differential scanning fluorimetry; method in brief: as §1
Sequence of Mitogen-activated protein kinase 11 (Homo sapiens) (Q15759 whole entry): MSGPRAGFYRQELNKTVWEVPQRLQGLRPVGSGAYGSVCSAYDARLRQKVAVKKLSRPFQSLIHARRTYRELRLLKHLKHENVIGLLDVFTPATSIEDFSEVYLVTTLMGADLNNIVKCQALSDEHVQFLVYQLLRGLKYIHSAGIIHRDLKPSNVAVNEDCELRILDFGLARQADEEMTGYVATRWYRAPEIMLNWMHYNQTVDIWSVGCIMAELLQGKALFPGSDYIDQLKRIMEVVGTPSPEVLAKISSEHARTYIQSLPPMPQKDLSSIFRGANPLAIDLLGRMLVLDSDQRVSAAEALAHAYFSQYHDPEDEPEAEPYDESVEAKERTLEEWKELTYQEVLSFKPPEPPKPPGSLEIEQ

[4] = target: T2, Serine/threonine-protein kinase 3 (Homo sapiens) (UniProt Q13188); experiment: Binding affinity to human recombinant STK3 expressed in Escherichia coli assessed as thermal shift by differential scanning fluorimetry; method in brief: as §1
T2 sequence (whole entry): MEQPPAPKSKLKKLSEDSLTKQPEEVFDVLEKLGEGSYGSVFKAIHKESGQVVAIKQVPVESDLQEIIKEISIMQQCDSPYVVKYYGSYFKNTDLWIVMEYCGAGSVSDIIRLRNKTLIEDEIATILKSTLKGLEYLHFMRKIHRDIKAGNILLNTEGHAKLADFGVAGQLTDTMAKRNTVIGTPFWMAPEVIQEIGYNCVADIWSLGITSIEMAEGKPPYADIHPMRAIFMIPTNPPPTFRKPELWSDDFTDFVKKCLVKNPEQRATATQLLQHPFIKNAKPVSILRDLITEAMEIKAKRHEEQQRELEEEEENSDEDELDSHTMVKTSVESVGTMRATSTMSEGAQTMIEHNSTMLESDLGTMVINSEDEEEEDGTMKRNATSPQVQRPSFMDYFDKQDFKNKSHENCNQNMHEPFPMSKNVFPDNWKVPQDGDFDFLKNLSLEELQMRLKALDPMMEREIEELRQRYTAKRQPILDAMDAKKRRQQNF

[5] = target: STE20-like serine/threonine-protein kinase (Homo sapiens) (UniProt Q9H2G2); experiment: Binding affinity to human recombinant SLK expressed in Escherichia coli assessed as thermal shift by differential scanning fluorimetry; method in brief: as §1
Sequence of STE20-like serine/threonine-protein kinase (Homo sapiens) (Q9H2G2 whole entry, looked up): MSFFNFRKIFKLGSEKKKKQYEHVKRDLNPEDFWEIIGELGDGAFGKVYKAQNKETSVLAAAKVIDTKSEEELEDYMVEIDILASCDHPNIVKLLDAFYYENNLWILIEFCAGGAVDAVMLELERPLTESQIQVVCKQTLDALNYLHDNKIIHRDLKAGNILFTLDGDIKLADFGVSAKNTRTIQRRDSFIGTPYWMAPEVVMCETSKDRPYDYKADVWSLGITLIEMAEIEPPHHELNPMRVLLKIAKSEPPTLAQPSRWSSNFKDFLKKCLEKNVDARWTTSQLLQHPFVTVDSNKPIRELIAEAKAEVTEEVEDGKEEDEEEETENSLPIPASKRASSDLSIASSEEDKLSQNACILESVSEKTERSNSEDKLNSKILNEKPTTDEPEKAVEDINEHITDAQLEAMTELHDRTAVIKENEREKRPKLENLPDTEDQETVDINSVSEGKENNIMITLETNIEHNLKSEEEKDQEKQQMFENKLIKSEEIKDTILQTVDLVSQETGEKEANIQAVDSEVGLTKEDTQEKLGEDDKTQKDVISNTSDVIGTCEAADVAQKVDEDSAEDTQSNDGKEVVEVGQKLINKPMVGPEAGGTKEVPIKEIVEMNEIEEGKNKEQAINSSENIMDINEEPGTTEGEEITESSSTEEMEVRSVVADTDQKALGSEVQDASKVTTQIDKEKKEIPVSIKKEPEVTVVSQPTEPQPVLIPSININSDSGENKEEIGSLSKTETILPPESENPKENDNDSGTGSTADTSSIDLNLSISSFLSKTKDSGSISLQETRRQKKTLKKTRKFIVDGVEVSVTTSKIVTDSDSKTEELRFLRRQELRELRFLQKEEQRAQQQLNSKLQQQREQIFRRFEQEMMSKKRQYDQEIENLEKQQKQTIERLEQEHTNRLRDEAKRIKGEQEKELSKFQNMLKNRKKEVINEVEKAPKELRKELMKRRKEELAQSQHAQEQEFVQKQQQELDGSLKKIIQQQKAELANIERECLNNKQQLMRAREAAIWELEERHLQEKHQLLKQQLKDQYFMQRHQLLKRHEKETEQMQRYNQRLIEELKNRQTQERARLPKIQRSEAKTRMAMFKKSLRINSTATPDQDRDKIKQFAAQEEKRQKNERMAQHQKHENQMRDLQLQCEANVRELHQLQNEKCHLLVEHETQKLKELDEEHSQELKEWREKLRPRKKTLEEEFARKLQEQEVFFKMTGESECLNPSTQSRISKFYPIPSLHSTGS

[6] = target: T3, Dual specificity mitogen-activated protein kinase kinase 6 (Homo sapiens) (UniProt P52564); experiment: Binding affinity to human recombinant MAP2K6 expressed in Escherichia coli assessed as thermal shift by differential scanning fluorimetry; method in brief: as §1
T3 sequence (whole entry): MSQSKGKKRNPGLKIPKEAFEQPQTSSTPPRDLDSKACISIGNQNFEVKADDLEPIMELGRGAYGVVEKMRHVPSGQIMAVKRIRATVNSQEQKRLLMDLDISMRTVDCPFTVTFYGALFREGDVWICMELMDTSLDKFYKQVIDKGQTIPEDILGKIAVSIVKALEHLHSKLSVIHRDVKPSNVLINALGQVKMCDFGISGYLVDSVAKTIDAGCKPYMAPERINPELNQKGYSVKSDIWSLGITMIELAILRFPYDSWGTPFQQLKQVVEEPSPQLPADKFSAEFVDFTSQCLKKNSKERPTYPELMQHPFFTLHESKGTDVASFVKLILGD

[7] = target: T4, Carbonyl reductase [NADPH] 3 (Homo sapiens) (UniProt O75828); experiment: Binding affinity to human recombinant carbonyl reductase 3 expressed in Escherichia coli assessed as thermal shift by differential scanning fluorimetry in absence of cofactor; method in brief: as §1
T4 sequence (whole entry): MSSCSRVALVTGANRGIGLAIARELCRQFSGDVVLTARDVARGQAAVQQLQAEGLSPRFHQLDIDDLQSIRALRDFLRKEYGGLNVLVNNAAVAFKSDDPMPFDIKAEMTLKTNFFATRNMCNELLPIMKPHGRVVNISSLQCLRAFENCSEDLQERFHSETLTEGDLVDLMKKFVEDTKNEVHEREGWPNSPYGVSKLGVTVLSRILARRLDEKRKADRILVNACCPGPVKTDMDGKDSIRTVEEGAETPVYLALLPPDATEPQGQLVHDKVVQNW

Sequence of Serine/threonine-protein kinase pim-2 (Homo sapiens) (Q9P1W9 whole entry, looked up, the tested form may be a part): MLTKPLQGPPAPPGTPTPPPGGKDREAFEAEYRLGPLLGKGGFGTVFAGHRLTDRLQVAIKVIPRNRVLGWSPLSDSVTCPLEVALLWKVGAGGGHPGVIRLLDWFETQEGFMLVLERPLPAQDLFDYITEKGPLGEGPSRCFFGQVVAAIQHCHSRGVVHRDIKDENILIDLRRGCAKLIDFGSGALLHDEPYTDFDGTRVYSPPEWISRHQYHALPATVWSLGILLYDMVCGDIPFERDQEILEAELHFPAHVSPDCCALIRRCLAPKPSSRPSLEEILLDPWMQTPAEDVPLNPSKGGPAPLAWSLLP

Compound: COc1cc2c(c(OC)c1)C(=O)O[C@@H](C)CCCC(=O)[C@@H](C)CC/C=C/2
- Tm [1]: < 2 °C
- Tm [2]: < 2 °C
- Tm [3]: < 2 °C
- Tm [4]: < 2 °C
- Tm [5]: < 2 °C
- Tm [6]: < 2 °C
- Tm [7]: < 2 °C

Compound: C[C@H]1CCCC(=O)CCC/C=C/c2cc(O)cc(O)c2C(=O)O1
- Tm [1]: 2.6 °C
- Tm [2]: 2.4 °C
- Tm [3]: < 2 °C
- Tm [4]: < 2 °C
- Tm [5]: 4.4 °C
- Tm [6]: < 2 °C
- Tm [7]: < 2 °C

Compound: COC1=C2C[C@@H](C)C[C@H](OC)[C@H](O)[C@@H](C)/C=C(\C)[C@H](OC(N)=O)[C@@H](OC)/C=C\C=C(/C)C(=O)NC(=CC1=O)C2=O
- Tm [1]: < 2 °C
- Tm [2]: < 2 °C
- Tm [3]: < 2 °C
- Tm [4]: < 2 °C
- Tm [5]: < 2 °C
- Tm [6]: < 2 °C
- Tm [7]: < 2 °C

Compound: C[C@@H]1C[C@H]2O[C@@H]2/C=C\C=C\C(=O)Cc2c(Cl)c(O)cc(O)c2C(=O)O1 [RADICICOL]
- Tm [1]: < 2 °C
- Tm [2]: < 2 °C
- Tm [3]: < 2 °C
- Tm [4]: < 2 °C
- Tm [5]: < 2 °C
- Tm [6]: < 2 °C
- Tm [7]: < 2 °C

Compound: COc1cc(O)c2c(c1)/C=C/CC[C@H](C)C(=O)CCC[C@H](C)OC2=O
- Tm [1]: < 2 °C
- Tm [2]: < 2 °C
- Tm [3]: < 2 °C
- Tm [4]: < 2 °C
- Tm [5]: 2.5 °C
- Tm [6]: < 2 °C
- Tm [7]: < 2 °C

Compound: C[C@H]1CCCC(=O)[C@@H](C)CC/C=C/c2cc(O)cc(O)c2C(=O)O1
- Tm [1]: < 2 °C
- Tm [2]: 2.9 °C
- Tm [3]: < 2 °C
- Tm [4]: < 2 °C
- Tm [5]: 3.5 °C
- Tm [6]: < 2 °C
- Tm [7]: < 2 °C

Compound: COc1cc2c(c(OC)c1)C(=O)O[C@@H](C)CCC[C@@H](O)[C@@H](C)CC/C=C/2
- Tm [1]: < 2 °C
- Tm [2]: < 2 °C
- Tm [3]: < 2 °C
- Tm [4]: < 2 °C
- Tm [5]: < 2 °C
- Tm [6]: < 2 °C
- Tm [7]: < 2 °C
